Reference: ChEMBL document CHEMBL3227929, “Synthesis and evaluation for diuretic activity of 1-substituted 6-chloro-5-sulfamylindolines” (1979)

Assays:
Type in all cases: functional
[1] = system: Rattus norvegicus; assay: Diuretic activity in Wistar rat assessed as volume of excreted urine at 50 mg/kg, po measured after 0 to 5 hrs relative to urea-treated control
Method in brief: (§1)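 Female Wistar rats (150-200 g), groups of six, fasted 16 h, dosed orally at 50 mg/kg in 1% saline (15 mL/kg). Housed singly in metabolic cages with water ad libitum. Urine collected 0-5 h and 5-24 h. Na+ and K+ measured by flame photometry as mean mequiv, volume as mean mL. Each expressed as a ratio to a urea group (1000 mg/kg) run alongside vehicle control.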

[2] = system: Rattus norvegicus; assay: Diuretic activity in Wistar rat assessed as sodium level in excreted urine at 50 mg/kg, po measured after 0 to 5 hrs by flame photometric analysis relative to urea-treated control; method in brief: as §1
[3] = system: Rattus norvegicus; assay: Diuretic activity in Wistar rat assessed as potassium level in excreted urine at 50 mg/kg, po measured after 0 to 5 hrs by flame photometric analysis relative to urea-treated control; method in brief: as §1
[4] = system: Rattus norvegicus; assay: Diuretic activity in Wistar rat assessed as volume of excreted urine at 50 mg/kg, po measured after 5 to 24 hrs relative to urea-treated control; method in brief: as §1
[5] = system: Rattus norvegicus; assay: Diuretic activity in Wistar rat assessed as sodium level in excreted urine at 50 mg/kg, po measured after 5 to 24 hrs by flame photometric analysis relative to urea-treated control; method in brief: as §1
[6] = system: Rattus norvegicus; assay: Diuretic activity in Wistar rat assessed as potassium level in excreted urine at 50 mg/kg, po measured after 5 to 24 hrs by flame photometric analysis relative to urea-treated control; method in brief: as §1

SMILES: NS(=O)(=O)c1cc2c(cc1Cl)N(C(=O)c1ccccc1)CC2
- Ratio [1]: 0.83
- Ratio [2]: 0.79
- Ratio [3]: 0.41
- Ratio [4]: 0.85
- Ratio [5]: 1.08
- Ratio [6]: 1.1

SMILES: NS(=O)(=O)c1cc2c(cc1Cl)N=CNS2(=O)=O [CHLOROTHIAZIDE]
- Ratio [1]: 1.3
- Ratio [2]: 1.9
- Ratio [3]: 1.5
- Ratio [4]: 1
- Ratio [5]: 1.1
- Ratio [6]: 1

SMILES: Cl.NS(=O)(=O)c1cc2c(cc1Cl)NCC2
- Ratio [1]: 0.62
- Ratio [2]: 0.95
- Ratio [3]: 0.76
- Ratio [4]: 0.94
- Ratio [5]: 1.02
- Ratio [6]: 0.83

SMILES: CC(=O)N1CCc2cc(S(N)(=O)=O)c(Cl)cc21
- Ratio [1]: 0.53
- Ratio [2]: 0.63
- Ratio [3]: 0.53
- Ratio [4]: 0.72
- Ratio [5]: 1.09
- Ratio [6]: 1.1

SMILES: NS(=O)(=O)c1cc2c(cc1Cl)N(Cc1ccco1)CC2
- Ratio [1]: 0.15
- Ratio [2]: 0.29
- Ratio [3]: 0.24
- Ratio [4]: 1
- Ratio [5]: 1.09
- Ratio [6]: 1.29

SMILES: NS(=O)(=O)c1cc2c(cc1Cl)N(Cc1ccccc1)CC2
- Ratio [1]: 0.77
- Ratio [2]: 1
- Ratio [3]: 0.73
- Ratio [4]: 1.8
- Ratio [5]: 1.3
- Ratio [6]: 1.2

SMILES: NS(=O)(=O)c1cc2c(cc1Cl)N(C(=O)c1ccco1)CC2
- Ratio [1]: 0.31
- Ratio [2]: 0.46
- Ratio [3]: 0.38
- Ratio [4]: 0.87
- Ratio [5]: 1.2
- Ratio [6]: 1.23

SMILES: NS(=O)(=O)c1cc(C(=O)O)c(NCc2ccco2)cc1Cl [FUROSEMIDE]
- Ratio [1]: 2.75
- Ratio [2]: 9.63
- Ratio [3]: 1.12
- Ratio [4]: 1.08
- Ratio [5]: 0.96
- Ratio [6]: 1.31

SMILES: CCCC(=O)N1CCc2cc(S(N)(=O)=O)c(Cl)cc21
- Ratio [1]: 0.54
- Ratio [2]: 1.04
- Ratio [3]: 0.53
- Ratio [4]: 0.96
- Ratio [5]: 1.3
- Ratio [6]: 1.17

SMILES: CCCCN1CCc2cc(S(N)(=O)=O)c(Cl)cc21
- Ratio [1]: 0.7
- Ratio [2]: 0.98
- Ratio [3]: 0.78
- Ratio [4]: 0.9
- Ratio [5]: 1.15
- Ratio [6]: 1.06

SMILES: NS(=O)(=O)c1cc(C(=O)NN2CCc3cc(S(N)(=O)=O)c(Cl)cc32)ccc1Cl
- Ratio [1]: 0.99
- Ratio [2]: 1.47
- Ratio [3]: 1.09
- Ratio [4]: 1.26
- Ratio [5]: 1.24
- Ratio [6]: 1.18
